This is an account of results in PMC7983942 (Clinical Pharmacology and Therapeutics, 2020).

Molecules are shown by their SMILES.

The data set concerns the target T1, OCT1 (Homo sapiens, UniProt O15245).
T1 sequence (O15245 1-554): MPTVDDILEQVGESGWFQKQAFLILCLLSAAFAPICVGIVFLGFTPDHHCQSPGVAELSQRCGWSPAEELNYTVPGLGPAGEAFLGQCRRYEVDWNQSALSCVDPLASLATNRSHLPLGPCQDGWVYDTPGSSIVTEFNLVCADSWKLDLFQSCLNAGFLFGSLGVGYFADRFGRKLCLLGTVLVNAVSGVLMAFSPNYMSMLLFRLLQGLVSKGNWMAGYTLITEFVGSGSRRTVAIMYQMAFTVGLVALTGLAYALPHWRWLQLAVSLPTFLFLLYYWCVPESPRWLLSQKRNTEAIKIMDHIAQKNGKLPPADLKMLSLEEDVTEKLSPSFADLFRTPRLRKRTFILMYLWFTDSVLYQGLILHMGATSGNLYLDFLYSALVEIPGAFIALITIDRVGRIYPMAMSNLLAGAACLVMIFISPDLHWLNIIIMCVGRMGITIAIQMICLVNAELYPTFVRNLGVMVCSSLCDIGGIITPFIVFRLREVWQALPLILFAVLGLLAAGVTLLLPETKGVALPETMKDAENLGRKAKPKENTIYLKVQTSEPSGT
Description: Uptake into transporter-transfected vs wild-type HEK293 cells. Conditions: metformin 20 µM, two to four minutes. Format: in vitro ADME. Put shortly:
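Transfected HEK293 lines were OAT2 and OCT1, each run against wild-type cells, seeded on poly-D-lysine plates. Culture was 48 h at 37°C in DMEM with 10% FBS plus 1% gentamycin, 1% sodium pyruvate and 50 µg/mL hygromycin B. Probes were cyclic GMP 0.5 µM (OAT2) and metformin 20 µM (OCT1), over 2–4 min; test compound was 1 µM for 2 min. After four ice-cold washes and methanol lysis, the uptake ratio versus wild-type and the ratio of ratios were derived; n=3 in one experiment.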

In the case of `CN(C)C(=N)N=C(N)N` [metformin], the “Uptake ratio (vs. wild‐type HEK293 cells), probe” value is 15.4 ± 1.06.
